Among the data in ChEMBL document CHEMBL1132973, “Design, synthesis, and antimicrobial activity of 6-O-substituted ketolides active against resistant respiratory tract pathogens” (2000) are MIC and ED50 values, retold here.

≈ marks a conversion by molar mass, not a printed value.

The ED50 is the dose that gives a 50% effect, or the effect in half of the subjects. Read a low ED50 as greater potency.

Format in all cases: functional
The subject of test [1] is Staphylococcus aureus. As to the kind of experiment: In vitro antibacterial activity against Staphylococcus aureus strain A 5177. The gist of the method: (§1)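 MICs in µg/mL determined by agar dilution per NCCLS recommendations. Panel includes erythromycin-susceptible strains (S. aureus ATCC 6538P, S. pyogenes EES 61, S. pneumoniae ATCC 6303); ermA MLS_B-resistant S. aureus (A 5177 inducible, A 5278 constitutive); ermB strains (S. pyogenes 930, S. pneumoniae 5737); efflux strains (S. pyogenes PIU 2548 mefA, S. pneumoniae 5649 mefE); and β-lactamase-positive ampicillin-resistant H. influenzae DILL.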

Test [2] relates to Staphylococcus aureus. The test can be described thus: In vitro antibacterial activity against Staphylococcus aureus strain A 5278. The procedure, abridged:
as §1

The test system of test [3] is Staphylococcus aureus. The test can be described thus: In vitro antibacterial activity against Staphylococcus aureus strain ATCC 6538P. The gist of the method: as §1
Test [4] deals with Streptococcus pneumoniae. The test can be described thus: In vitro antibacterial activity against Streptococcus pneumoniae strain 5649. The procedure, abridged:
as §1

The test system of test [5] is Streptococcus pneumoniae. The test can be described thus: In vitro antibacterial activity against Streptococcus pneumoniae strain 5737. The gist of the method: as §1
Test [6] has as its system Streptococcus pneumoniae. The test can be described thus: In vitro antibacterial activity against Streptococcus pneumoniae strain ATCC 6303. The procedure, abridged:
as §1

For test [7], the system named is Streptococcus pyogenes. The test can be described thus: In vitro antibacterial activity against Streptococcus pyogenes strain 930. The gist of the method: as §1
In test [8] the test system is Streptococcus pyogenes. As to the kind of experiment: In vitro antibacterial activity against Streptococcus pyogenes strain PIU 2548. The procedure, abridged:
as §1

The subject of a further test is Haemophilus influenzae. The test can be described thus: In vitro antibacterial activity against Haemophilus influenzae strain DILL. The gist of the method: as §1
For test [9], the system named is Staphylococcus aureus. As to the kind of experiment: In vitro antibacterial activity against Staphylococcus aureus strain ATCC 6538P. The gist of the method:
as §1

Test [10] has as its system Streptococcus pyogenes. The test can be described thus: In vitro antibacterial activity against Streptococcus pyogenes strain EES 61. The gist of the method: as §1
The test system of test [11] is Staphylococcus aureus. The test can be described thus: (§2) In vivo antibacterial activity against Staphylococcus aureus strain 10649.
In test [12] the test system is Streptococcus pneumoniae. As to the kind of experiment: (§3) In vivo antibacterial activity against Streptococcus pneumoniae strain 5649. The gist of the method: (§4)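 Rat lung infection. Rats inoculated intratracheally with 0.5 mL bacterial suspension in 5% gastric hog mucin containing log 10⁶-10⁸ cfu. Dosed daily on days 1-3, starting 18 h post-inoculation. Lung bacterial burden measured by serial-dilution plating of lung homogenates on day 4. ED50, the dose giving a 2 log reduction versus vehicle-treated infected controls, was calculated from group means by linear regression.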

For test [13], the system named is Streptococcus pneumoniae. As to the kind of experiment: (§5) In vivo antibacterial activity against Streptococcus pneumoniae strain 6396. The gist of the method:
as §4

Test [14] has as its system Staphylococcus aureus. The description is as §2. The gist of the method: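 Mice were inoculated intravenously with a 100-fold LD50 of the organism, then dosed by oral gavage at 1 and 5 h post-inoculation across a dose range. Survival was monitored for 7 days. ED50 is the dose giving 50% survival of treated mice over the trial.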
This is another data set of the same source.

Test [15] deals with Streptococcus pneumoniae. The test is described as §3. This is another data set of the same source.
The subject of test [16] is Streptococcus pneumoniae. The test can be described thus: (§6) In vivo antibacterial activity against Streptococcus pneumoniae strain 6303.
Test [17] concerns Streptococcus pneumoniae. Described as §5. This is another data set of the same source.
The test system of test [18] is Streptococcus pyogenes. The test can be described thus: In vivo antibacterial activity against Streptococcus pyogenes strain C203.
Test [19] has as its system Streptococcus pneumoniae. Described as §6. The procedure, abridged:
as §4
This is another data set of the same source.

In the case of `C=CCO[C@@]1(C)C[C@@H](C)C(=O)[C@H](C)[C@@H](O)[C@](C)(O)[C@@H](CC)OC(=O)[C@H](C)C(=O)[C@H](C)[C@H]1O[C@@H]1O[C@H](C)C[C@H](N(C)C)[C@H]1O`, the MIC was 50 µg/mL (≈ 81.5 µM) in the test on Staphylococcus aureus [1]; > 100 µg/mL in the test on Staphylococcus aureus [2]; 12.5 µg/mL (≈ 20.4 µM) in the test on Staphylococcus aureus [3]; 8 µg/mL (≈ 13 µM) against Streptococcus pneumoniae [4]; > 128 µg/mL in the test with Streptococcus pneumoniae [5]; 4 µg/mL (≈ 6.52 µM) against Streptococcus pneumoniae [6]. For the same compound, the MIC against Streptococcus pyogenes [7] is > 128 µg/mL; in the test on Streptococcus pyogenes [8] it was 32 µg/mL (≈ 52.1 µM); in the test with Haemophilus influenzae it was > 128 µg/mL.
With `C=CCO[C@@]1(C)C[C@@H](C)C(=O)[C@H](C)[C@H]2NC(=O)O[C@]2(C)[C@@H](CC)OC(=O)[C@H](C)C(=O)[C@H](C)[C@H]1O[C@@H]1O[C@H](C)C[C@H](N(C)C)[C@H]1O`, the MIC is 1.56 µg/mL (≈ 2.44 µM) in the test with Staphylococcus aureus [1]; > 100 µg/mL against Staphylococcus aureus [2]; 0.78 µg/mL (≈ 1.22 µM) with Staphylococcus aureus [9]; 0.25 µg/mL (≈ 0.391 µM) against Streptococcus pneumoniae [4]; > 64 µg/mL in the test with Streptococcus pneumoniae [5]; 0.5 µg/mL (≈ 0.783 µM) in the test on Streptococcus pneumoniae [6]. In addition, the MIC in the test on Streptococcus pyogenes [7] was > 64 µg/mL; against Streptococcus pyogenes [8] it was 2 µg/mL (≈ 3.13 µM); in the test with Haemophilus influenzae, 64 µg/mL (≈ 100 µM); in the test with Streptococcus pyogenes [10], 0.25 µg/mL (≈ 0.391 µM).
As for `CC[C@H]1OC(=O)[C@H](C)C(=O)[C@H](C)[C@@H](O[C@@H]2O[C@H](C)C[C@H](N(C)C)[C@H]2O)[C@@](C)(OC/C=C/c2cnc3ccccc3c2)C[C@@H](C)C(=O)[C@H](C)[C@@H](O)[C@]1(C)O`, the MIC with Staphylococcus aureus [1] is 0.2 µg/mL (≈ 0.27 µM); against Staphylococcus aureus [2], > 100 µg/mL; in the test with Staphylococcus aureus [9] it was 0.2 µg/mL (≈ 0.27 µM); against Streptococcus pneumoniae [4] it was 0.25 µg/mL (≈ 0.337 µM); against Streptococcus pneumoniae [5] it was 16 µg/mL (≈ 21.6 µM); in the test on Streptococcus pneumoniae [6], 0.03 µg/mL (≈ 0.0405 µM). Also, the MIC in the test with Streptococcus pyogenes [7] stood at 100 µg/mL (≈ 135 µM); against Streptococcus pyogenes [8], 0.1 µg/mL (≈ 0.135 µM); against Haemophilus influenzae it was 16 µg/mL (≈ 21.6 µM); against Streptococcus pyogenes [10] it was 0.2 µg/mL (≈ 0.27 µM).
Regarding `CC[C@H]1OC(=O)[C@H](C)C(=O)[C@H](C)[C@@H](O[C@@H]2O[C@H](C)C[C@H](N(C)C)[C@H]2O)[C@](C)(OC/C=C/c2ccccc2)C[C@@H](C)C(=O)[C@H](C)[C@@H](O)[C@]1(C)O`, the MIC against Staphylococcus aureus [1] was 1.56 µg/mL (≈ 2.26 µM); against Staphylococcus aureus [2] it was > 100 µg/mL; in the test with Staphylococcus aureus [9] it was 1.56 µg/mL (≈ 2.26 µM); against Streptococcus pneumoniae [4], 2 µg/mL (≈ 2.9 µM); in the test on Streptococcus pneumoniae [5], 64 µg/mL (≈ 92.8 µM); against Streptococcus pneumoniae [6], 0.25 µg/mL (≈ 0.362 µM). The MIC is 64 µg/mL (≈ 92.8 µM) in the test with Streptococcus pyogenes [7], 2 µg/mL (≈ 2.9 µM) with Streptococcus pyogenes [8], 128 µg/mL (≈ 186 µM) against Haemophilus influenzae and 0.25 µg/mL (≈ 0.362 µM) in the test on Streptococcus pyogenes [10].
Turning to `CC[C@H]1OC(=O)[C@H](C)C(=O)[C@H](C)[C@@H](O[C@@H]2O[C@H](C)C[C@H](N(C)C)[C@H]2O)[C@](C)(OC/C=C/c2ccccc2)C[C@@H](C)C(=O)[C@H](C)[C@H]2NC(=O)O[C@@]21C`, the MIC against Staphylococcus aureus [1] is 0.1 µg/mL (≈ 0.14 µM); against Staphylococcus aureus [2] it was > 100 µg/mL; with Staphylococcus aureus [9], 0.1 µg/mL (≈ 0.14 µM); against Streptococcus pneumoniae [4] it was 0.25 µg/mL (≈ 0.35 µM); against Streptococcus pneumoniae [5], 64 µg/mL (≈ 89.5 µM); against Streptococcus pneumoniae [6], 0.03 µg/mL (≈ 0.042 µM). In addition, the MIC was 64 µg/mL (≈ 89.5 µM) in the test on Streptococcus pyogenes [7], 0.25 µg/mL (≈ 0.35 µM) in the test with Streptococcus pyogenes [8], 4 µg/mL (≈ 5.6 µM) in the test on Haemophilus influenzae and 0.03 µg/mL (≈ 0.042 µM) with Streptococcus pyogenes [10].
As for `CC[C@H]1OC(=O)[C@H](C)[C@@H](O[C@H]2C[C@@](C)(OC)[C@@H](O)[C@H](C)O2)[C@H](C)[C@@H](O[C@@H]2O[C@H](C)C[C@H](N(C)C)[C@H]2O)[C@](C)(O)C[C@@H](C)CN(C)[C@H](C)[C@@H](O)[C@]1(C)O` [AZITHROMYCIN], the MIC against Staphylococcus aureus [11] is 0.78 µg/mL (≈ 1.04 µM); against Streptococcus pneumoniae [15], 16 µg/mL (≈ 21.4 µM); with Streptococcus pneumoniae [16], 0.12 µg/mL (≈ 0.16 µM); against Streptococcus pneumoniae [17], > 128 µg/mL; with Streptococcus pyogenes [18], 0.06 µg/mL (≈ 0.0801 µM); with Streptococcus pyogenes [18] (Streptococcus pyogenes, read-out: MIC) it was 0.06 µg/mL (≈ 0.0801 µM). Besides, the ED50 was 78.7 mg/kg in the test with Streptococcus pneumoniae [12], > 100 mg/kg in the test with Streptococcus pneumoniae [13], 24.8 mg/kg in the test with Staphylococcus aureus [14] and 6.1 mg/kg in the test on Streptococcus pyogenes [18].
For the compound `CC[C@H]1OC(=O)[C@H](C)C(=O)[C@H](C)[C@@H](O[C@@H]2O[C@H](C)C[C@H](N(C)C)[C@H]2O)[C@](C)(OCC=Cc2cnc3ccccc3c2)C[C@@H](C)C(=O)[C@H](C)[C@H]2NC(=O)O[C@@]21C` [CETHROMYCIN], the MIC is 0.05 µg/mL (≈ 0.0653 µM) in the test with Staphylococcus aureus [1]; > 100 µg/mL against Staphylococcus aureus [2]; 0.05 µg/mL (≈ 0.0653 µM) in the test on Staphylococcus aureus [9]; 0.25 µg/mL (≈ 0.326 µM) with Streptococcus pneumoniae [4]; 0.25 µg/mL (≈ 0.326 µM) in the test on Streptococcus pneumoniae [5]; 0.004 µg/mL (≈ 0.00522 µM) in the test on Streptococcus pneumoniae [6]. Further, the MIC in the test on Streptococcus pyogenes [7] was 1 µg/mL (≈ 1.31 µM); in the test on Streptococcus pyogenes [8], 0.125 µg/mL (≈ 0.163 µM); against Haemophilus influenzae it was 2 µg/mL (≈ 2.61 µM); in the test on Streptococcus pyogenes [10] it was 0.004 µg/mL (≈ 0.00522 µM).
As for `CC[C@H]1OC(=O)[C@H](C)[C@@H](O[C@H]2C[C@@](C)(OC)[C@@H](O)[C@H](C)O2)[C@H](C)[C@@H](O[C@@H]2O[C@H](C)C[C@H](N(C)C)[C@H]2O)[C@](C)(O)C[C@@H](C)C(=O)[C@H](C)[C@@H](O)[C@]1(C)O` [ERYTHROMYCIN], the MIC with Staphylococcus aureus [1] was 6.2 µg/mL (≈ 8.45 µM); against Staphylococcus aureus [2], > 100 µg/mL; against Streptococcus pneumoniae [4], 16 µg/mL (≈ 21.8 µM); against Streptococcus pneumoniae [5] it was > 128 µg/mL; against Streptococcus pneumoniae [6] it was 0.06 µg/mL (≈ 0.0818 µM); with Streptococcus pyogenes [7], > 128 µg/mL. Also, the MIC is 32 µg/mL (≈ 43.6 µM) against Streptococcus pyogenes [8], 8 µg/mL (≈ 10.9 µM) in the test on Haemophilus influenzae and 0.06 µg/mL (≈ 0.0818 µM) against Streptococcus pyogenes [10].
On to `CC[C@H]1OC(=O)[C@H](C)C(=O)[C@H](C)[C@@H](O[C@@H]2O[C@H](C)C[C@H](N(C)C)[C@H]2O)[C@](C)(OC)C[C@@H](C)C(=O)[C@H](C)[C@H]2N(CCCCn3cnc(-c4cccnc4)c3)C(=O)O[C@]12C` [TELITHROMYCIN], for which the MIC is > 100 µg/mL in the test with Staphylococcus aureus [2]; 8 µg/mL (≈ 9.85 µM) in the test on Streptococcus pneumoniae [5]; 0.004 µg/mL (≈ 0.00493 µM) with Streptococcus pneumoniae [6]; 0.1 µg/mL (≈ 0.123 µM) in the test on Staphylococcus aureus [11]; 8 µg/mL (≈ 9.85 µM) with Streptococcus pyogenes [7]; 2 µg/mL (≈ 2.46 µM) in the test with Streptococcus pyogenes [8]. Also, the MIC is 0.5 µg/mL (≈ 0.616 µM) against Streptococcus pneumoniae [15], 0.004 µg/mL (≈ 0.00493 µM) against Streptococcus pneumoniae [16], 0.125 µg/mL (≈ 0.154 µM) in the test with Streptococcus pneumoniae [17] and 0.004 µg/mL (≈ 0.00493 µM) in the test with Streptococcus pyogenes [10]. The 50% effective dose (ED50) in the test with Streptococcus pneumoniae [12] stood at 25.8 mg/kg; in the test on Streptococcus pneumoniae [19], 34.1 mg/kg; in the test with Streptococcus pneumoniae [13], 26.7 mg/kg; with Staphylococcus aureus [14], 12.5 mg/kg.
